Reference: ChEMBL document CHEMBL1649261, “Pharmacodynamic profile of tigecycline against methicillin-resistant Staphylococcus aureus in an experimental pneumonia model” (Antimicrob Agents Chemother, 2009)
In brackets after ≈: the same amount, converted by molar mass.

Tests used:
Staphylococcus aureus [1] = assay: Antibacterial activity against community-acquired methicillin-resistant Staphylococcus aureus 156 by microdilution method; format: functional
Summary of the method: (§1)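 Tigecycline MIC measured in triplicate by broth microdilution following CLSI guidelines. Isolates were stored at −80°C in skim milk and subcultured twice on blood agar before testing.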

Staphylococcus aureus [2] = assay: Antibacterial activity against hospital-acquired methicillin-resistant Staphylococcus aureus 56 by microdilution method; format: functional; summary of the method: as §1
[3] = Cmax in BALB/c mouse infected with Staphylococcus aureus at 6.25 mg/kg, sc administered as single dose; format: ADME, organism-based; parameters: dose 6.25 mg/kg, route subcutaneous; settings: in vivo
Summary of the method: (§2)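 Neutropenic BALB/c mice (cyclophosphamide ip 250 and 100 mg/kg, days −4 and −1) with S. aureus pneumonia from oral instillation of 0.05 ml of a 3% mucin suspension received a single 0.2-ml sc dose in normal saline. Serum was taken at 0.25, 0.5, 1, 1.5, 2, 4, 6 and 8 h, six mice per time point. Drug was measured by validated HPLC.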

[4] = Cmax in BALB/c mouse infected with Staphylococcus aureus at 50 mg/kg, sc administered as single dose; format: ADME, organism-based; parameters: dose 50 mg/kg, route subcutaneous; settings: in vivo; summary of the method: as §2
[5] = Tmax in BALB/c mouse infected with Staphylococcus aureus at 6.25 mg/kg, sc administered as single dose; format: ADME, organism-based; parameters: dose 6.25 mg/kg, route subcutaneous; settings: in vivo; summary of the method: as §2
[6] = Tmax in BALB/c mouse infected with Staphylococcus aureus at 12.5 mg/kg, sc administered as single dose; format: ADME, organism-based; parameters: dose 12.5 mg/kg, route subcutaneous; settings: in vivo; summary of the method: as §2
[7] = Tmax in BALB/c mouse infected with Staphylococcus aureus at 25 mg/kg, sc administered as single dose; format: ADME, organism-based; parameters: dose 25 mg/kg, route subcutaneous; settings: in vivo; summary of the method: as §2
[8] = AUC (0 to 24 hrs) in BALB/c mouse infected with Staphylococcus aureus at 25 mg/kg, sc administered as single dose; format: ADME, organism-based; parameters: time < 24 hr, dose 25 mg/kg, route subcutaneous; settings: plasma; summary of the method: as §2
[9] = AUC (0 to 24 hrs) in BALB/c mouse infected with Staphylococcus aureus at 50 mg/kg, sc administered as single dose; format: ADME, organism-based; parameters: time < 24 hr, dose 50 mg/kg, route subcutaneous; settings: plasma; summary of the method: as §2
[10] = Half life in BALB/c mouse infected with Staphylococcus aureus at 12.5 mg/kg, sc administered as single dose; format: ADME, organism-based; parameters: dose 12.5 mg/kg, route subcutaneous; settings: in vivo; summary of the method: as §2
[11] = Half life in BALB/c mouse infected with Staphylococcus aureus at 50 mg/kg, sc administered as single dose; format: ADME, organism-based; parameters: dose 50 mg/kg, route subcutaneous; settings: in vivo; summary of the method: as §2
Mus musculus = assay: Volume of distribution in BALB/c mouse infected with Staphylococcus aureus at 50 mg/kg, sc administered as single dose; format: ADME, organism-based; parameters: dose 50 mg/kg, route subcutaneous; settings: in vivo; summary of the method: as §2
[12] = Protein binding in Staphylococcus aureus-infected BALB/c mouse serum at 6.25 mg/kg, sc administered as single dose; format: ADME, organism-based; parameters: dose 6.25 mg/kg, route subcutaneous; settings: read-out: PB (converted)
Summary of the method: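 Ultrafiltration was run in triplicate with 30,000-MW cutoff devices. Drug was diluted into fresh mouse serum to final 1.5, 3, 6 and 15 μg/ml, held at 37°C for 10 min with shaking, and centrifuged at 1,000 × g for 45 min at 10°C. Binding was calculated as (S − SUF)/S × 100 for each concentration, each matched to a dose by its peak serum level.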

[13] = AUC (0 to 8 hrs) in Staphylococcus aureus-infected BALB/c mouse epithelial lining fluid at 12.5 mg/kg, sc administered as single dose; format: ADME, organism-based; parameters: time < 8 hr, dose 12.5 mg/kg, route subcutaneous
Summary of the method: (§3)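 Infected neutropenic BALB/c mice received a single sc dose in saline. Normal-saline bronchoalveolar lavage was done at 0.25, 1, 4 and 8 h, six mice per time. HPLC drug levels in lavage were converted to epithelial lining fluid concentrations with the serum/BAL urea ratio. AUC0-8 was calculated by the trapezoidal rule, and ELF drug was taken as free drug.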

[14] = AUC (0 to 8 hrs) in Staphylococcus aureus-infected BALB/c mouse epithelial lining fluid at 25 mg/kg, sc administered as single dose; format: ADME, organism-based; parameters: time < 8 hr, dose 25 mg/kg, route subcutaneous; summary of the method: as §3
[15] = AUC (0 to 8 hrs) in Staphylococcus aureus-infected BALB/c mouse epithelial lining fluid at 50 mg/kg, sc administered as single dose; format: ADME, organism-based; parameters: time < 8 hr, dose 50 mg/kg, route subcutaneous; summary of the method: as §3
[16] = Ratio of fAUC (0 to 8 hrs) in epithelial lining fluid to plasma of Staphylococcus aureus-infected BALB/c mouse at 12.5 mg/kg, sc administered as single dose; format: ADME, organism-based; parameters: dose 12.5 mg/kg, route subcutaneous
Summary of the method: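 Neutropenic BALB/c mice (cyclophosphamide ip 250 and 100 mg/kg, 4 d and 1 d pre-inoculation) infected orally with S. aureus in 3% mucin. Single 0.2-ml sc dose in normal saline; six mice per time point. Serum sampled 0.25–8 h, BAL at 0.25, 1, 4, 8 h; HPLC; ELF by urea correction. Trapezoidal AUC0-8; serum corrected for ultrafiltration protein binding, BAL drug assumed free.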

[17] = Ratio of fAUC to MIC in methicillin-susceptible Staphylococcus aureus ATCC 29213-infected BALB/c mouse at 80% maximal effective concentration; format: functional
Summary of the method: (§4)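 Mice were neutropenic and infected by lung instillation with ATCC 29213, with the MIC set by CLSI broth microdilution in triplicate. Sc treatment started 6 h post-inoculation at 1.56–150 mg/kg/day, given as one, two or three doses. Lung CFU at 24 h were compared with 0-h controls. Change in log10 CFU was fitted against protein-binding-corrected fAUC/MIC with a sigmoid Emax model.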

[18] = Ratio of fAUC to MIC in community-acquired methicillin-resistant Staphylococcus aureus 156-infected BALB/c mouse at 80% maximal effective concentration; format: functional
Summary of the method: (§5)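 Neutropenic BALB/c mice (cyclophosphamide 250 and 100 mg/kg i.p., 4 and 1 days before infection) were infected by oral inhalation of 0.05 ml inoculum in 3% mucin under isoflurane. Subcutaneous tigecycline (1.56–150 mg/kg/day, single or 2–3 divided doses, saline vehicle) was started 6 h post-infection. At 24 h lungs were homogenized and plated; change in log10 CFU was taken versus 0-h controls.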

[19] = Ratio of fAUC to MIC in hospital-acquired methicillin-resistant Staphylococcus aureus 56-infected BALB/c mouse at 80% maximal effective concentration; format: functional; summary of the method: as §5
[20] = Ratio of fAUC to MIC in hospital-acquired methicillin-resistant Staphylococcus aureus 152-infected BALB/c mouse at 80% maximal effective concentration; format: functional; summary of the method: as §5
[21] = Ratio of fAUC to MIC in methicillin-susceptible Staphylococcus aureus ATCC 29213-infected BALB/c mouse at […] maximal effective concentration; format: functional; summary of the method: as §4
[22] = Ratio of fAUC to MIC in community-acquired methicillin-resistant Staphylococcus aureus 147-infected BALB/c mouse at […] maximal effective concentration; format: functional; summary of the method: as §5
[23] = Ratio of fAUC to MIC in hospital-acquired methicillin-resistant Staphylococcus aureus 152-infected BALB/c mouse at […] maximal effective concentration; format: functional; summary of the method: as §5
[24] = Ratio of fAUC to MIC in community-acquired methicillin-resistant Staphylococcus aureus 144-infected BALB/c mouse at bacteriostatic concentration; format: functional; summary of the method: as §5
[25] = Ratio of fAUC to MIC in community-acquired methicillin-resistant Staphylococcus aureus 156-infected BALB/c mouse at bacteriostatic concentration; format: functional; summary of the method: as §5
[26] = Ratio of fAUC to MIC in hospital-acquired methicillin-resistant Staphylococcus aureus 56-infected BALB/c mouse at bacteriostatic concentration; format: functional; summary of the method: as §5

CN(C)c1cc(NC(=O)CNC(C)(C)C)c(O)c2c1C[C@H]1C[C@H]3[C@H](N(C)C)C(O)=C(C(N)=O)C(=O)[C@@]3(O)C(O)=C1C2=O [TIGECYCLINE]
MIC (Staphylococcus aureus [1]): 0.125 µg/mL (≈ 0.213 µM)
MIC (Staphylococcus aureus [2]): 0.5 µg/mL (≈ 0.854 µM)
Cmax [3]: 1570 ng/mL
Cmax [4]: 15800 ng/mL
Tmax [5]: 20.4 min
Tmax [6]: 16.2 min
Tmax [7]: 44.4 min
AUC(0-t) at 24 h [8]: 37500 ng·h/mL
AUC(0-t) at 24 h [9]: 72500 ng·h/mL
half-life [10]: 428 min
half-life [11]: 691 min
Vd (Mus musculus): 2.62 L/kg
fraction unbound [12]: 0.15
AUC(0-t) at 8 h [13]: 11000 ng·h/mL
AUC(0-t) at 8 h [14]: 20400 ng·h/mL
AUC(0-t) at 8 h [15]: 41900 ng·h/mL
Kp uu [16]: 7.02
fAUC/MIC [17]: 2.68
fAUC/MIC [18]: 5.22
fAUC/MIC [19]: 2.11
fAUC/MIC [20]: 2.48
fAUC/MIC [21]: 2.33
fAUC/MIC [22]: 0.69
fAUC/MIC [23]: 1.43
fAUC/MIC [24]: 2.17
fAUC/MIC [25]: 4.18
fAUC/MIC [26]: 0.43
